Calls of active or inactive are those of the source. No cut-off for these calls is given here.
Key:
[1] = molecular target: T1, Histone-lysine N-methyltransferase NSD2 (Homo sapiens) (UniProt O96028); assay: Binding affinity to NSD2 PWWP1 domain (unknown origin) assessed as change in aggregation temperature at 500 uM by heating at 25 to 85 degC by differential static light scattering method; details: for deltaT: filed as antagonist
T1 sequence (whole entry): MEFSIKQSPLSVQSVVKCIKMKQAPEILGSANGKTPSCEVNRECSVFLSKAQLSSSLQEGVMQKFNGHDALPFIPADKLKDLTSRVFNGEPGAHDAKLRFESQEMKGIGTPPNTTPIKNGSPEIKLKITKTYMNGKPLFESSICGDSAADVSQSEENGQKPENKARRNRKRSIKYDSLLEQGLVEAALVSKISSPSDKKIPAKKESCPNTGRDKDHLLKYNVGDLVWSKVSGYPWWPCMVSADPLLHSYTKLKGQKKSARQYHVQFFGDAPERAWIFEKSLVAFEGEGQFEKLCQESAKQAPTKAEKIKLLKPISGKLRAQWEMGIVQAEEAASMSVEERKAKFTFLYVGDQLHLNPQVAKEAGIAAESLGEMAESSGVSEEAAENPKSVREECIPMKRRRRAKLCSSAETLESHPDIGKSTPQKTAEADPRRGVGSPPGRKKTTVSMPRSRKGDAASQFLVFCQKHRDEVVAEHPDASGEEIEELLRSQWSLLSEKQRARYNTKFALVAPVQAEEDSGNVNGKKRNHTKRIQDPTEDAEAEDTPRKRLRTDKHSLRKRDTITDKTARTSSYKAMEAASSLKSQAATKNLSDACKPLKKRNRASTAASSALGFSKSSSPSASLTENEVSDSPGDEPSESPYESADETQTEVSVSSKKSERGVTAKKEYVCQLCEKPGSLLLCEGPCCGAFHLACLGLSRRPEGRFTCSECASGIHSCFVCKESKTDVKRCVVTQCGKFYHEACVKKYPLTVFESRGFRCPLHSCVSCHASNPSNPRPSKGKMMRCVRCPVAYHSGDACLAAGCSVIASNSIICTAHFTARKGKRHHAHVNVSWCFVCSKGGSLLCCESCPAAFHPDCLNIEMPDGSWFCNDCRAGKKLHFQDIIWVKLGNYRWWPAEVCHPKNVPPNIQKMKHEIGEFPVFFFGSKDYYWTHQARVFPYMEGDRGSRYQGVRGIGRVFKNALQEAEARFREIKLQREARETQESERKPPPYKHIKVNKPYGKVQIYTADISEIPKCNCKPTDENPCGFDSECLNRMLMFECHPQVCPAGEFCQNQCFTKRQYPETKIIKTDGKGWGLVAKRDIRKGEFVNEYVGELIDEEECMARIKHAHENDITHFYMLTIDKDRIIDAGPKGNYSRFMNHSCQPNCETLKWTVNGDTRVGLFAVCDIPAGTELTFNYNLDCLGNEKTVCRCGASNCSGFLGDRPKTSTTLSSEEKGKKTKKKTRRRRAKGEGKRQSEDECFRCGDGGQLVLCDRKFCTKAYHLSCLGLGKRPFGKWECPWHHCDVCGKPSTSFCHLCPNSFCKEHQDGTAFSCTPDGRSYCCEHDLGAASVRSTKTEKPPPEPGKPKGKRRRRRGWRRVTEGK

[2] = molecular target: T1, Histone-lysine N-methyltransferase NSD2 (Homo sapiens); assay: (§1) Binding affinity to NSD2 PWWP1 domain (unknown origin) assessed as dissociation constant by surface plasmon resonance analysis
How it was run: (§2)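 SPR in single-cycle kinetics, HBS-EP buffer (20 mM HEPES pH 7.4, 150 mM NaCl, 3 mM EDTA, 0.05% Tween-20) with 5% DMSO. Ten concentrations from 200 μM top, twofold dilutions. Contact time 60 s, dissociation 120 s, flow 75 μL/min; Kd derived.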

[3] = molecular target: T2, Histone-lysine N-methyltransferase NSD2 (Homo sapiens, UniProt O96028); assay: as §1; how it was run: as §2
T2 sequence (O96028 whole entry): T1 sequence (whole entry)

Structure (SMILES) | Activity [1] | Activity [2] | deltaT [1] [°C] | Kd [3] [µM]
CC(C)N(Cc1ccc(F)cc1)C(=O)c1ccc(C#N)cc1 | inactive | inactive | – | –
N#Cc1ccc(C(=O)N(CC2CCOC2)C2CC2)cc1 (configuration not stated) | – | – | 5.4 | 5.7
N#Cc1ccc(C(=O)N2CCCC2c2ccc(Cl)cc2)cc1 (configuration not stated) | – | – | – | 175
N#Cc1ccc(C(=O)N(Cc2ccc(F)cc2)C2CCC2)cc1 | – | – | 1.1 | 114
CN(Cc1ccc(F)cc1)C(=O)c1ccc(C#N)cc1 | – | – | 2 | 74
N#Cc1ccc(C(=O)N2CCCC2c2ccc3c(c2)OCCO3)cc1 (configuration not stated) | – | – | 2.7 | 138
N#Cc1ccc(C(=O)N(Cc2ccc(F)cc2)C2CC2)cc1 | – | – | – | 7
N#Cc1ccc(C(=O)N(Cc2ccc(F)cc2)C2CCCCC2)cc1 | inactive | inactive | – | –
N#Cc1ccc(C(=O)NCc2ccc(F)cc2)cc1 | inactive | inactive | – | –

Now from value to molecule:

Activity [1] | Activity [2] | deltaT [1] [°C] | Kd [3] [µM] | Structure (SMILES)
– | – | 1.2 | 297 | O=C(c1ccc(N2CNC=N2)cc1)N1CCCC1c1ccc(F)cc1 (configuration not stated)
inactive | inactive | – | – | Cc1ccc(C(=O)N2CCCC2c2ccc(Cl)cc2)cc1 (configuration not stated)
– | – | 1.4 | 173 | COC(=O)c1ccc(C(=O)N2CCCC2c2ccc(F)cc2)cc1 (configuration not stated)
– | – | 2.4 | 208 | COc1ccc(C2CCCN2C(=O)c2ccc(C#N)cc2)cc1 (configuration not stated)
– | – | 2.4 | 110 | N#Cc1ccc(C(=O)N2CCCC2c2ccccc2)cc1 (configuration not stated)
inactive | inactive | – | – | O=C(c1ccccc1)N1CCCC1c1ccccc1 (configuration not stated)
– | – | 2.8 | 160 | N#Cc1ccc(C(=O)N2CCCC2c2ccncc2)cc1 (configuration not stated)
– | – | 2.2 | 178 | N#Cc1ccc(C(=O)N2CCCC2c2ccsc2)cc1 (configuration not stated)
